From ChEMBL document CHEMBL4393701, “Appendix A. dithioloquinolinethiones as new potential multitargeted antibacterial and antifungal agents: Synthesis, biological evaluation and molecular docking studies” (2019)
Values after ≈ are worked out from the molar mass of the structure shown.

What was measured:
Bacillus cereus [1] = experiment: Antibacterial activity against Bacillus cereus clinical isolate after 24 hrs by iodonitrotetrazolium chloride dye based microdilution assay; assay type: functional
Procedure, shortened: (§1)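 Fresh overnight cultures adjusted spectrophotometrically to 1×10^5 CFU/mL, giving 1.0×10^4 CFU per well in tryptic soy broth. Compounds were dissolved in 5% DMSO and tested at 0.001-1.0 mg/ml by serial dilution; 5% DMSO was the negative control. After 24 h at 37 °C, 0.2 mg/mL INT solution was added for 30 min at 37 °C and OD read at 655 nm. MIC is the lowest concentration giving significant growth inhibition versus the positive control. Duplicates, repeated three times.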

Bacillus cereus [2] = experiment: Bactericidal activity against Bacillus cereus clinical isolate incubated for 24 hrs followed by re-plating on tryptic soy broth; assay type: functional
Procedure, shortened: (§2)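 Bacteria were grown in tryptic soy broth, 1.0×10^4 CFU per well, with compounds in 5% DMSO at 0.001-1.0 mg/ml for 24 h at 37 °C. Then 10 µL was subcultured into fresh TSB. MBC is the lowest concentration showing no growth after subculture, taken as 99.5% kill of the original inoculum. Duplicates, repeated three times.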

Micrococcus flavus [3] = experiment: Antibacterial activity against Micrococcus flavus ATCC 10240 after 24 hrs by iodonitrotetrazolium chloride dye based microdilution method; assay type: functional; settings: ATCC 10240, 24 h; procedure, shortened: as §1
Micrococcus flavus [4] = experiment: Bactericidal activity against Micrococcus flavus ATCC 10240 incubated for 24 hrs followed by re-plating on tryptic soy broth; assay type: functional; settings: ATCC 10240, 24 h; procedure, shortened: as §2
Staphylococcus aureus [5] = experiment: Antibacterial activity against Staphylococcus aureus ATCC 6538 after 24 hrs by iodonitrotetrazolium chloride dye based microdilution method; assay type: functional; settings: ATCC 6538, 24 h; procedure, shortened: as §1
Staphylococcus aureus [6] = experiment: Bactericidal activity against Staphylococcus aureus ATCC 6538 incubated for 24 hrs followed by re-plating on tryptic soy broth; assay type: functional; settings: ATCC 6538, 24 h; procedure, shortened: as §2
Listeria monocytogenes [7] = experiment: Antibacterial activity against Listeria monocytogenes NCTC 7973 after 24 hrs by iodonitrotetrazolium chloride dye based microdilution method; assay type: functional; settings: NCTC 7973, 24 h; procedure, shortened: as §1
Listeria monocytogenes [8] = experiment: Bactericidal activity against Listeria monocytogenes NCTC 7973 incubated for 24 hrs followed by re-plating on tryptic soy broth; assay type: functional; settings: NCTC 7973, 24 h; procedure, shortened: as §2
Enterobacter cloacae [9] = experiment: Antibacterial activity against Enterobacter cloacae clinical isolate after 24 hrs by iodonitrotetrazolium chloride dye based microdilution method; assay type: functional; procedure, shortened: as §1
Enterobacter cloacae [10] = experiment: Bactericidal activity against Enterobacter cloacae incubated for 24 hrs followed by re-plating on tryptic soy broth; assay type: functional; procedure, shortened: as §2
Pseudomonas aeruginosa [11] = experiment: Antibacterial activity against Pseudomonas aeruginosa ATCC 27853 after 24 hrs by iodonitrotetrazolium chloride dye based microdilution method; assay type: functional; settings: ATCC 27853, 24 h; procedure, shortened: as §1
Pseudomonas aeruginosa [12] = experiment: Bactericidal activity against Pseudomonas aeruginosa ATCC 27853 incubated for 24 hrs followed by re-plating on tryptic soy broth; assay type: functional; settings: ATCC 27853, 24 h; procedure, shortened: as §2
Salmonella typhimurium [13] = experiment: Antibacterial activity against Salmonella typhimurium ATCC 13311 after 24 hrs by iodonitrotetrazolium chloride dye based microdilution method; assay type: functional, Salmonella enterica subsp. enterica serovar Typhimurium; settings: Salmonella enterica, ATCC 13311, 24 h; procedure, shortened: as §1
Salmonella typhimurium [14] = experiment: Bactericidal activity against Salmonella typhimurium ATCC 13311 incubated for 24 hrs followed by re-plating on tryptic soy broth; assay type: functional, Salmonella enterica subsp. enterica serovar Typhimurium; settings: Salmonella enterica, ATCC 13311, 24 h; procedure, shortened: as §2
Escherichia coli [15] = experiment: Antibacterial activity against Escherichia coli ATCC 35210 after 24 hrs by iodonitrotetrazolium chloride dye based microdilution method; assay type: functional; settings: ATCC 35210, 24 h; procedure, shortened: as §1
Escherichia coli [16] = experiment: Bactericidal activity against Escherichia coli ATCC 35210 incubated for 24 hrs followed by re-plating on tryptic soy broth; assay type: functional; settings: ATCC 35210, 24 h; procedure, shortened: as §2
Aspergillus fumigatus [17] = experiment: Antifungal activity against Aspergillus fumigatus ATCC 1022 after 72 hrs by microdilution technique; assay type: functional; settings: ATCC 1022, 72 h
Procedure, shortened: (§3)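 Spores were washed off malt agar with 0.85% saline containing 0.1% Tween 80 and adjusted to about 1.0×10^5 per well. Compounds in 5% DMSO were serially diluted (0.001-1.0 mg/ml) in malt broth with inoculum. Plates were shaken at 160 rpm for 72 h at 28 °C. MIC is the lowest concentration without visible growth under a binocular microscope. Three independent experiments in duplicate.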

Aspergillus fumigatus [18] = experiment: Fungicidal activity against Aspergillus fumigatus ATCC 1022 incubated for 72 hrs followed by sub-culturing on broth malt medium and measured after 72 hrs; assay type: functional; settings: ATCC 1022, 72 h
Procedure, shortened: (§4)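 After 72 h exposure in malt broth, 2 µL from test wells was subcultured into wells holding 100 µL broth and incubated a further 72 h at 28 °C. MFC is the lowest concentration with no visible growth, taken as 99.5% kill of the original inoculum. Three independent experiments in duplicate.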

Aspergillus versicolor [19] = experiment: Antifungal activity against Aspergillus versicolor ATCC 11730 after 72 hrs by microdilution method; assay type: functional; settings: ATCC 11730, 72 h; procedure, shortened: as §3
Aspergillus versicolor [20] = experiment: Fungicidal activity against Aspergillus versicolor ATCC 11730 incubated for 72 hrs followed by sub-culturing on broth malt medium and measured after 72 hrs; assay type: functional; settings: ATCC 11730, 72 h; procedure, shortened: as §4
Aspergillus ochraceus [21] = experiment: Antifungal activity against Aspergillus ochraceus ATCC 12066 after 72 hrs by microdilution technique; assay type: functional; settings: ATCC 12066, 72 h; procedure, shortened: as §3
Aspergillus ochraceus [22] = experiment: Fungicidal activity against Aspergillus ochraceus ATCC 12066 incubated for 72 hrs followed by sub-culturing on broth malt medium and measured after 72 hrs; assay type: functional; settings: ATCC 12066, 72 h; procedure, shortened: as §4
Aspergillus niger [23] = experiment: Antifungal activity against Aspergillus niger ATCC 6275 after 72 hrs by microdilution technique; assay type: functional; settings: ATCC 6275, 72 h; procedure, shortened: as §3
Aspergillus niger [24] = experiment: Fungicidal activity against Aspergillus niger ATCC 6275 incubated for 72 hrs followed by sub-culturing on broth malt medium and measured after 72 hrs; assay type: functional; settings: ATCC 6275, 72 h; procedure, shortened: as §4
Trichoderma viride [25] = experiment: Antifungal activity against Trichoderma viride IAM 5061 after 72 hrs by microdilution technique; assay type: functional; settings: IAM 5061, 72 h; procedure, shortened: as §3
Trichoderma viride [26] = experiment: Fungicidal activity against Trichoderma viride IAM 5061 incubated for 72 hrs followed by sub-culturing on broth malt medium and measured after 72 hrs; assay type: functional; settings: IAM 5061, 72 h; procedure, shortened: as §4
Penicillium ochrochloron [27] = experiment: Antifungal activity against Penicillium ochrochloron ATCC 9112 after 72 hrs by microdilution technique; assay type: functional; settings: ATCC 9112, 72 h; procedure, shortened: as §3
Penicillium ochrochloron [28] = experiment: Fungicidal activity against Penicillium ochrochloron ATCC 9112 incubated for 72 hrs followed by sub-culturing on broth malt medium and measured after 72 hrs; assay type: functional; settings: ATCC 9112, 72 h; procedure, shortened: as §4
[29] = Antifungal activity against Penicillium funiculosum ATCC 36839 after 72 hrs by microdilution technique; assay type: functional; settings: Talaromyces pinophilus, ATCC 36839, 72 h; procedure, shortened: as §3
[30] = Fungicidal activity against Penicillium funiculosum ATCC 36839 incubated for 72 hrs followed by sub-culturing on broth malt medium and measured after 72 hrs; assay type: functional; settings: Talaromyces pinophilus, ATCC 36839, 72 h; procedure, shortened: as §4
Penicillium cyclopium [31] = experiment: Antifungal activity against Penicillium verrucosum var. cyclopium food isolate after 72 hrs by microdilution technique; assay type: functional; procedure, shortened: as §3
Penicillium cyclopium [32] = experiment: Fungicidal activity against Penicillium verrucosum var. cyclopium food isolate incubated for 72 hrs followed by sub-culturing on broth malt medium and measured after 72 hrs; assay type: functional; procedure, shortened: as §4

SMILES | MIC (Bacillus cereus [1]) | MBC (Bacillus cereus [2]) | MIC (Micrococcus flavus [3]) | MBC (Micrococcus flavus [4]) | MIC (Staphylococcus aureus [5]) | MBC (Staphylococcus aureus [6]) | MIC (Listeria monocytogenes [7]) | MBC (Listeria monocytogenes [8]) | MIC (Enterobacter cloacae [9]) | MBC (Enterobacter cloacae [10]) | MIC (Pseudomonas aeruginosa [11]) | MBC (Pseudomonas aeruginosa [12]) | MIC (Salmonella typhimurium [13]) | MBC (Salmonella typhimurium [14]) | MIC (Escherichia coli [15]) | MBC (Escherichia coli [16]) | MIC (Aspergillus fumigatus [17]) | MFC (Aspergillus fumigatus [18]) | MIC (Aspergillus versicolor [19]) | MFC (Aspergillus versicolor [20]) | also measured
CC1(C)c2ssc(=S)c2-c2ccccc2N1C(=O)CSC1=NCCS1 | 106 µM (≈ 45 µg/mL) | 141 µM (≈ 59.9 µg/mL) | 106 µM (≈ 45 µg/mL) | 141 µM (≈ 59.9 µg/mL) | 106 µM (≈ 45 µg/mL) | 141 µM (≈ 59.9 µg/mL) | 106 µM (≈ 45 µg/mL) | 141 µM (≈ 59.9 µg/mL) | 70.7 µM (≈ 30 µg/mL) | 141 µM (≈ 59.9 µg/mL) | 70.7 µM (≈ 30 µg/mL) | 141 µM (≈ 60 µg/mL) | 106 µM (≈ 45 µg/mL) | 141 µM (≈ 60 µg/mL) | 106 µM (≈ 45 µg/mL) | 141 µM (≈ 59.9 µg/mL) | 3.53 ×10⁻² mM | 7.06 ×10⁻² mM | 3.53 ×10⁻² mM | 7.06 ×10⁻² mM | MIC (Aspergillus ochraceus [21]): 1.88 ×10⁻² mM; MFC (Aspergillus ochraceus [22]): 3.53 ×10⁻² mM; MIC (Aspergillus niger [23]): 3.53 ×10⁻² mM; MFC (Aspergillus niger [24]): 7.06 ×10⁻² mM; MIC (Trichoderma viride [25]): 1.88 ×10⁻² mM; MFC (Trichoderma viride [26]): 3.53 ×10⁻² mM; MIC (Penicillium ochrochloron [27]): 3.53 ×10⁻² mM; MFC (Penicillium ochrochloron [28]): 7.06 ×10⁻² mM; MIC [29]: 3.53 ×10⁻² mM; MFC [30]: 7.06 ×10⁻² mM; MIC (Penicillium cyclopium [31]): 3.53 ×10⁻² mM; MFC (Penicillium cyclopium [32]): 7.06 ×10⁻² mM
COc1ccc2c(c1)-c1c(ssc1=S)C(C)(C)N2C(=O)CSc1nc2ccccc2s1 | 29.8 µM (≈ 15 µg/mL) | 59.7 µM (≈ 30 µg/mL) | 29.8 µM (≈ 15 µg/mL) | 59.7 µM (≈ 30 µg/mL) | 29.8 µM (≈ 15 µg/mL) | 59.7 µM (≈ 30 µg/mL) | 29.8 µM (≈ 15 µg/mL) | 59.7 µM (≈ 30 µg/mL) | 29.8 µM (≈ 15 µg/mL) | 59.7 µM (≈ 30 µg/mL) | 29.8 µM (≈ 15 µg/mL) | 59.7 µM (≈ 30 µg/mL) | 29.8 µM (≈ 15 µg/mL) | 59.7 µM (≈ 30 µg/mL) | 29.8 µM (≈ 15 µg/mL) | 59.7 µM (≈ 30 µg/mL) | 1.59 ×10⁻² mM | 2.98 ×10⁻² mM | 1.59 ×10⁻² mM | 2.98 ×10⁻² mM | MIC (Aspergillus ochraceus [21]): 1.59 ×10⁻² mM; MFC (Aspergillus ochraceus [22]): 2.98 ×10⁻² mM; MIC (Aspergillus niger [23]): 1.59 ×10⁻² mM; MFC (Aspergillus niger [24]): 2.98 ×10⁻² mM; MIC (Trichoderma viride [25]): 0.8 ×10⁻² mM; MFC (Trichoderma viride [26]): 1.59 ×10⁻² mM; MIC (Penicillium ochrochloron [27]): 0.4 ×10⁻² mM; MFC (Penicillium ochrochloron [28]): 0.8 ×10⁻² mM; MIC [29]: 1.59 ×10⁻² mM; MFC [30]: 2.98 ×10⁻² mM; MIC (Penicillium cyclopium [31]): 1.59 ×10⁻² mM; MFC (Penicillium cyclopium [32]): 2.98 ×10⁻² mM
